In article PMC4657471 (Pest Management Science, 2014):
Like-named read-outs stand apart in the source and are kept apart here.

Assays:
[1] = test system: lettuce aphids (Nasonovia ribisnigri); assay: Field trials against lettuce aphids; assay type: in vivo; details: seven lettuce field trials, foliar spray, rate g ha^−1: flupyradifurone 125, pymetrozine 200, thiacloprid 96, spirotetramat 75; for Efficacy (%) 6–10 DAA: 6–10 days after application; for Efficacy (%) 13–15 DAA: 13–15 days after application
Summary of the method: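 Seven lettuce field trials in the EU maritime zone, each including commercial formulated standard insecticides for comparison. Treatments were replicated 3–4 times per trial, with aphid infestations above economic threshold levels. Efficacy was assessed at various intervals after spraying by scoring surviving aphids.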

B. tabaci CYP6CM1 = assay: Metabolism of insecticides by recombinant CYP6CM1 microsomes; assay type: in vitro ADME, Bemisia tabaci; details: 20 µM insecticide; 4 h at 30 °C; NADPH-regenerating system; UPLC-MS
Summary of the method: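 B. tabaci CYP6CM1 and Drosophila NADPH CPR were baculovirus-expressed in Sf9 cells and run as microsomes (0.2 mg mL−1 total protein) in 0.1 M K-phosphate. Regenerating system: 1.3 mM NADP+, 3.3 mM glucose-6-phosphate, 3.3 mM MgCl2, 0.4 U mL−1 G6PDH. Insecticide 20 µM, 30 °C, 4 h, triplicates, no-NADPH control. Quenched with acetonitrile (50% final), centrifuged, parent loss measured by UPLC–MS/MS in positive ion mode.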

Bemisia tabaci = assay: Whitefly adult leaf-dip bioassay; assay type: in vivo; details: for mortality at 16 µg/mL: Bemisia tabaci
Summary of the method: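 Adult B. tabaci, including neonicotinoid-resistant biotype B (Unai, Brazil, 2009). Cotton leaf discs (3.5 cm) were dipped 5 s in solutions made up in 0.02% Triton X-100, with diluent alone for controls. Discs were air-dried and laid on 12 g L−1 agar under ventilated lids. Three replicates per concentration, 20–30 females each, held at 22–24 °C; adult mortality scored after 72 h.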

[2] = test system: endogenously expressed insect nAChRs; assay: Whole-cell voltage clamp electrophysiology on isolated neurons; assay type: cell-based, Spodoptera frugiperda; details: for relative agonist efficacy: relative to the amplitude elicited by 1 mM of acetylcholine, holding potential −70 mV
[3] = Aquatic invertebrate acute toxicity; details: Daphnia, in vivo
Aquatic plant toxicity = details: algae, in vivo
Honey bee [4] = assay: Honey bee foliage residue test; assay type: in vivo; details: at 205 g ha^−1
Carcinogenicity = details: technical flupyradifurone
Bumblebee = Bumblebee acute contact toxicity; assay type: in vivo; details: technical flupyradifurone
[5] = test system: tomato plants (Solanum lycopersicum L.); assay: Plant uptake and translocation by phosphor imaging; details: [14C]-labelled, SL200; tomato plants harvested 1 day after soil drench
Summary of the method: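 Test compound was [pyridinylmethyl-14C]-labelled in SL200 and drenched at 24 mg AI plant−1 onto 21-day-old tomato in 5 L pots of sandy loam at 80–90% water-holding capacity. Plants were kept at 21/16 °C day/night with 14 h light and 60–70% RH. Shoots were cut at the soil surface, pressed, dried 24 h at 50 °C and exposed 6 days to phosphor imaging plates.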

Eye irritation = details: technical flupyradifurone
Mutagenicity = details: technical flupyradifurone
Honey bee [6] = assay: Honey bee long-term field studies in oilseed rape; assay type: in vivo; details: 205 g AI ha^−1 in oilseed rape, full bloom and bees actively foraging
Earthworm (Eisenia) = assay: Earthworm 14 day toxicity; assay type: in vivo
Fish acute toxicity = details: rainbow trout, in vivo
rat [7] = assay: Acute inhalation toxicity; assay type: in vivo; details: technical flupyradifurone
Myzus persicae = assay: Speed of action: suppression of aphid honeydew excretion on oilseed rape; assay type: in vivo; details: SL200, 75 g AI ha^−1 foliar on oilseed rape
Summary of the method: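 Susceptible M. persicae (strain NS): 100 aphids per plant on the abaxial leaf side of […] oilseed rape (six leaves). Sprayed 50 cm above the canopy with a track sprayer at 75 g AI ha−1 SL200 in 300 L ha−1 water; water controls; two replicates; 22 °C, 60–70% RH. Filter papers under the leaves were changed every 30 min up to 240 min and stained with ninhydrin; honeydew spot area was expressed as suppression relative to preapplication.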

Honey bee [8] = assay: Honey bee acute oral toxicity; assay type: in vivo; details: technical flupyradifurone
[9] = Reproductive and developmental toxicity; details: technical flupyradifurone
rat [10] = assay: Acute dermal toxicity; assay type: in vivo; details: technical flupyradifurone
Skin irritation = details: technical flupyradifurone
Honey bee [11] = assay: Honey bee acute contact toxicity; assay type: in vivo; details: technical flupyradifurone

With CC1=NNC(=O)N(/N=C/c2cccnc2)C1 [Pymetrozine, pymetrozine] the “Efficacy (%) 6–10 DAA” value [1] was 79%, the “Efficacy (%) 13–15 DAA” value [1] was 57% and the “degradation of parent compound by CYP6CM1 microsomes” value (“degradation of parent compound” for short) (B. tabaci CYP6CM1) was 70 ± 6%.

For CCOC(=O)OC1=C(c2cc(C)ccc2C)C(=O)N[C@]12CC[C@@H](OC)CC2 [Spirotetramat, spirotetramat], the “Efficacy (%) 6–10 DAA” value [1] was 90%, the “Efficacy (%) 13–15 DAA” value [1] was 98% and the “degradation of parent compound” value (B. tabaci CYP6CM1) was “not depleted at all”.

For CC(c1ccc(C(F)(F)F)nc1)S(C)(=O)=NC#N (centres unmarked) [sulfoxaflor], the “degradation of parent compound” value (B. tabaci CYP6CM1) was “not depleted at all”.

With N#C/N=C1\SCCN1Cc1ccc(Cl)nc1 [Thiacloprid, thiacloprid] the “Efficacy (%) 6–10 DAA” value [1] was 88% and the “Efficacy (%) 13–15 DAA” value [1] was 72%.

For O=[N+]([O-])NC1=NCCN1Cc1ccc(Cl)nc1 [Imidacloprid, imidacloprid, reference compound], the “response of adult females” value (Bemisia tabaci; B. tabaci B-type strain (Unai, Brazil), concentrations of 1000 mg L^−1) was “do not respond at all”, the relative agonist efficacy [2] was 0.15 and the “degradation of parent compound” value (B. tabaci CYP6CM1) was 23 ± 1%.

For O=C1C=C(N(Cc2ccc(Cl)nc2)CC(F)F)CO1 [Flupyradifurone, 4-{[(6-Chloropyridine-3-yl)methyl] (2,2-difluoroethyl)amino}furan-2 (5H)-one], the “Efficacy (%) 6–10 DAA” value [1] was 96%, the “Efficacy (%) 13–15 DAA” value [1] was 83% and the EC50 [3] was over 77.6 µg/mL. The EC50 (Aquatic plant toxicity) was over 80 µg/mL, the “Honey bee foliage residue” value (Honey bee [4]) was “No effects at 205 g ha^−1” and the Carcinogenicity (Carcinogenicity) was “Not a carcinogen”. The “Bumblebee acute contact LD50” value (Bumblebee) was over 100 µg bee^−1, the mortality at 16 µg/mL (Bemisia tabaci; read-out: adult mortality) was 50% and the mortality at 16 µg/mL (Bemisia tabaci; read-out: nymph mortality) was 100%. The “root uptake and distribution after drench application” value [5] was “fast root uptake”, the Eye irritation (Eye irritation) was “Non-irritant” and the Mutagenicity (Mutagenicity) was “Not a mutagen”. For the same compound, the “Honey bee long-term field studies” value (Honey bee [6]) was “No adverse effects”, the “Earthworm (Eisenia) 14 day LC50” value (Earthworm (Eisenia)) was 193 mg kg^−1 dry weight soil and the LC50 (Fish acute toxicity) was over 74.2 µg/mL. For the same compound, the “Acute inhalation toxicity, rat LC50” value (rat [7]) was over 4671 mg m^−3, the “type of action on nAChRs” value ([2]; isolated S. frugiperda neurons) was “partial agonist” and the relative agonist efficacy [2] was 0.56. The “time to feeding (honeydew excretion) stop after spray application” value (Myzus persicae; aphids on abaxial leaf side) was at most 2 h, the “aphid mortality two days after application” value (Myzus persicae; data not shown) was “all aphids were dead” and the “Honey bee acute oral LD50” value (Honey bee [8]) was 1200 ng bee^−1. For the same compound, the “Reproductive and developmental toxicity” value [9] was “No concern”, the “Acute dermal toxicity, rat LD50” value (rat [10]) was over 2000 mg kg^−1 body weight and the “degradation of parent compound” value (B. tabaci CYP6CM1) was “not depleted at all”. For the same compound, the Skin irritation (Skin irritation) was “Non-irritant” and the “Honey bee acute contact LD50” value (Honey bee [11]) was over 100 µg bee^−1.
